ChEMBL document CHEMBL2040727, “Substituted thiazoles VI. Synthesis and antitumor activity of new 2-acetamido- and 2 or 3-propanamido-thiazole analogs” (2012)

Tested on: SW-620
Assay: Growth inhibition of human SW620 cells at 10 uM after 48 hrs by coulter counter analysis
Type: functional
Details: SW-620, 48 h, read-out: GI
In short: (§1)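 Single-dose screen in the NCI 60 cell line panel. Cells grown in RPMI 1640 with 10% FBS. Compounds dissolved in DMSO and diluted in phosphate buffered saline, final DMSO under 1%. Duplicate wells seeded from culture at 6 × 10⁴ cells/ml. Incubated 48 h at 37 °C, humidified, 5% CO2. Cells diluted tenfold in saline and Coulter-counted. Percent growth inhibition computed against PBS/DMSO controls.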

Row | SMILES | inhibition of growth at 10 µM
1 | CCOC(=O)c1sc(NC(=O)C(C)N(CC)CC)nc1C (stereo not drawn) | < 10%

Tested on: SK-MEL-5
Assay: Growth inhibition of human SK-MEL-5 cells at 10 uM after 48 hrs by coulter counter analysis
Type: functional
Details: SK-MEL-5, 48 h, read-out: GI
In short: (§2)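 Single-dose NCI 60-line panel screen of test compounds. Cells grown in RPMI 1640 with 10% FBS. Compounds dissolved in DMSO, then diluted in phosphate buffer saline (final DMSO below 1%). Wells run in duplicate at 6 × 10⁴ cells/ml. Controls held PBS and DMSO at matching dilutions. Incubation 48 h at 37 °C under humidified 5% CO2. Cells diluted tenfold in saline and counted by Coulter counter. Percent growth inhibition taken from mean-graph of treated-cell growth.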

Row | SMILES | inhibition of growth at 10 µM
2 | CCOC(=O)c1sc(NC(=O)C(C)N(CC)CC)nc1C (stereo not drawn) | < 10%

Tested on: SR
Assay: Growth inhibition of human SR cells at 10 uM after 48 hrs by coulter counter analysis
Type: functional
Details: read-out: GI
In short: as §1

Row | SMILES | inhibition of growth at 10 µM
3 | CCOC(=O)c1sc(NC(=O)C(C)N(CC)CC)nc1C (stereo not drawn) | < 10%

Tested on: LOX IMVI
Assay: Growth inhibition of human LOXIMVI cells at 10 uM after 48 hrs by coulter counter analysis
Type: functional
Details: read-out: GI
In short: as §2

Row | SMILES | inhibition of growth at 10 µM
4 | CCOC(=O)c1sc(NC(=O)C(C)N(CC)CC)nc1C (stereo not drawn) | < 10%

Tested on: COLO 205
Assay: Growth inhibition of human COLO205 cells at 10 uM after 48 hrs by coulter counter analysis
Type: functional
Details: COLO 205, 48 h, read-out: GI
In short: as §2

Row | SMILES | inhibition of growth at 10 µM
5 | CCOC(=O)c1sc(NC(=O)C(C)N(CC)CC)nc1C (stereo not drawn) | < 10%

Tested on: ACHN
Assay: Growth inhibition of human ACHN cells at 10 uM after 48 hrs by coulter counter analysis
Type: functional
Details: read-out: GI
In short: as §2

Row | SMILES | inhibition of growth at 10 µM
6 | CCOC(=O)c1sc(NC(=O)C(C)N(CC)CC)nc1C (stereo not drawn) | < 10%

Tested on: NCI-H322M
Assay: Growth inhibition of human NCI-H322M cells at 10 uM after 48 hrs by coulter counter analysis
Type: functional
Details: read-out: GI
In short: as §2

Row | SMILES | inhibition of growth at 10 µM
7 | CCOC(=O)c1sc(NC(=O)C(C)N(CC)CC)nc1C (stereo not drawn) | < 10%

Tested on: not listed separately
Assay: Growth inhibition of human Hs 578T cells at 10 uM after 48 hrs by coulter counter analysis
Type: functional
Details: read-out: GI
In short: as §2

Row | SMILES | inhibition of growth at 10 µM
8 | CCOC(=O)c1sc(NC(=O)C(C)N(CC)CC)nc1C (stereo not drawn) | < 10%

Tested on: MDA-MB-468
Assay: Growth inhibition of human MDA-MB-468 cells at 10 uM after 48 hrs by coulter counter analysis
Type: functional
Details: MDA-MB-468, 48 h, read-out: GI
In short: as §2

Row | SMILES | inhibition of growth at 10 µM
9 | CCOC(=O)c1sc(NC(=O)C(C)N(CC)CC)nc1C (stereo not drawn) | < 10%

Tested on: SF-295
Assay: Growth inhibition of human SF295 cells at 10 uM after 48 hrs by coulter counter analysis
Type: functional
Details: SF-295, 48 h, read-out: GI
In short: as §2

Row | SMILES | inhibition of growth at 10 µM
10 | CCOC(=O)c1sc(NC(=O)C(C)N(CC)CC)nc1C (stereo not drawn) | < 10%

Tested on: T47D
Assay: Growth inhibition of human T47D cells at 10 uM after 48 hrs by coulter counter analysis
Type: functional
Details: read-out: GI
In short: as §1

Row | SMILES | inhibition of growth at 10 µM
11 | CCOC(=O)c1sc(NC(=O)C(C)N(CC)CC)nc1C (stereo not drawn) | < 10%

Tested on: OVCAR-4
Assay: Growth inhibition of human OVCAR4 cells at 10 uM after 48 hrs by coulter counter analysis
Type: functional
Details: OVCAR-4, 48 h, read-out: GI
In short: as §2

Row | SMILES | inhibition of growth at 10 µM
12 | CCOC(=O)c1sc(NC(=O)C(C)N(CC)CC)nc1C (stereo not drawn) | < 10%

Tested on: OVCAR-5
Assay: Growth inhibition of human OVCAR5 cells at 10 uM after 48 hrs by coulter counter analysis
Type: functional
Details: OVCAR-5, 48 h, read-out: GI
In short: as §2

Row | SMILES | inhibition of growth at 10 µM
13 | CCOC(=O)c1sc(NC(=O)C(C)N(CC)CC)nc1C (stereo not drawn) | < 10%

Tested on: BT-549
Assay: Growth inhibition of human BT549 cells at 10 uM after 48 hrs by coulter counter analysis
Type: functional
Details: BT-549, 48 h, read-out: GI
In short: as §2

Row | SMILES | inhibition of growth at 10 µM
14 | CCOC(=O)c1sc(NC(=O)C(C)N(CC)CC)nc1C (stereo not drawn) | < 10%

Tested on: SK-MEL-2
Assay: Growth inhibition of human SK-MEL-2 cells at 10 uM after 48 hrs by coulter counter analysis
Type: functional
Details: SK-MEL-2, 48 h, read-out: GI
In short: as §2

Row | SMILES | inhibition of growth at 10 µM
15 | CCOC(=O)c1sc(NC(=O)C(C)N(CC)CC)nc1C (stereo not drawn) | < 10%

Tested on: OVCAR-3
Assay: Growth inhibition of human OVCAR3 cells at 10 uM after 48 hrs by coulter counter analysis
Type: functional
Details: OVCAR-3, 48 h, read-out: GI
In short: as §2

Row | SMILES | inhibition of growth at 10 µM
16 | CCOC(=O)c1sc(NC(=O)C(C)N(CC)CC)nc1C (stereo not drawn) | < 10%

Tested on: MDA-MB-231
Assay: Growth inhibition of human MDA-MB-231 cells at 10 uM after 48 hrs by coulter counter analysis
Type: functional
Details: MDA-MB-231, 48 h, read-out: GI
In short: as §2

Row | SMILES | inhibition of growth at 10 µM
17 | CCOC(=O)c1sc(NC(=O)C(C)N(CC)CC)nc1C (stereo not drawn) | < 10%

Tested on: SF-539
Assay: Growth inhibition of human SF539 cells at 10 uM after 48 hrs by coulter counter analysis
Type: functional
Details: SF-539, 48 h, read-out: GI
In short: as §2

Row | SMILES | inhibition of growth at 10 µM
18 | CCOC(=O)c1sc(NC(=O)C(C)N(CC)CC)nc1C (stereo not drawn) | < 10%
